Assay results as given in ChEMBL document CHEMBL1134439, “Radioiodinated styrylbenzenes and thioflavins as probes for amyloid aggregates” (J Med Chem, 2001).

Target: Amyloid-beta precursor protein (Homo sapiens, UniProt P05067)
Test: Inhibition constant for aggregates of amyloid beta compared to [125I]IMSB
Method in brief: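 Aβ(1-40) or Aβ(1-42) aggregated at 0.5 or 0.25 mg/mL respectively in pH 7.4 buffer (10 mM sodium phosphate, 1 mM EDTA), 37 °C, 36-42 h with shaking. Competition against ¹²⁵I radioligand with fibrils 10-50 nM (final), 10% EtOH, 1 mL. Incubation 3 h room temperature. Bound ligand collected by GF/B filtration, γ-counted. Ki by nonlinear regression. Mean ± SEM, three experiments in duplicate.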

Sequence of Amyloid-beta precursor protein (P05067 whole entry): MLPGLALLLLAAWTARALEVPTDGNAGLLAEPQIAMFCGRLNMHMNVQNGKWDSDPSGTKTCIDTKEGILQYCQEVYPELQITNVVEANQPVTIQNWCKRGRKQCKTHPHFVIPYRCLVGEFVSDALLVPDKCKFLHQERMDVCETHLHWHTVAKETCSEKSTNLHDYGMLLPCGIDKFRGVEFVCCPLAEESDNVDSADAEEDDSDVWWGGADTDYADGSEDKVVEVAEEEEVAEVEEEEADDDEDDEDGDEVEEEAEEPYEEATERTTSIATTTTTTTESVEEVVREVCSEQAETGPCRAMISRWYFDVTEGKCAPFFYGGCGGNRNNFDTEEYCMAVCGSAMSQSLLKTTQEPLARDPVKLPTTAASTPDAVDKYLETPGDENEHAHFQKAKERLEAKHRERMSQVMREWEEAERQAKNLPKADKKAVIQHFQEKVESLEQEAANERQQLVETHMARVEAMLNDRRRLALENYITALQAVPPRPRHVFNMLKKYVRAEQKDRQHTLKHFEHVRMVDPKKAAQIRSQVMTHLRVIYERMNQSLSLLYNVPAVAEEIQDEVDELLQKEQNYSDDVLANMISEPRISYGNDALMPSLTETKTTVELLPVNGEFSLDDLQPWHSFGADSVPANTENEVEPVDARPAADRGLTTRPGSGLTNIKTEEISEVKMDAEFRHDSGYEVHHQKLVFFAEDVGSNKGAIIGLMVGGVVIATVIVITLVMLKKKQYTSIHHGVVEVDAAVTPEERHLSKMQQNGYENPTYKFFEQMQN

For `CN(C)c1ccc(-c2nc3ccc(Br)cc3s2)cc1`, the Ki was > 3000 nM.
`CN1CCN(c2ccc(-c3nc4ccc(Br)cc4s3)cc2)CC1` was tested, and the Ki was > 2400 nM.
